# Reference: ChEMBL document CHEMBL1138243, “Design of mechanism-based inhibitors of transthyretin amyloidosis: studies with biphenyl ethers and new structural templates” (J Med Chem, 2007)
# “And” between values parts separate entries of the source, which are not always exact repeats. Equal values may be shown once.
# Legend:
# Transthyretin [1] = target: T1, Transthyretin (Homo sapiens, UniProt P02766); assay: Inhibition of transthyretin fibril formation at pH 4.4 at 100 uM; type: functional
# Summary of the method: (§1)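 Library screen of acid-mediated TTR fibril formation at pH 4.4 with inhibitor at 100 µM. TTR was at 7.2 µM.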
# Transthyretin [2] = target: T1, Transthyretin; assay: Inhibition of transthyretin amyloidosis assessed as fibril formation pH 4.4 at 100 uM; type: functional; summary of the method: as §1
SMILES,inhibition (Transthyretin [1]),percent fibril formation relative to control (Transthyretin [2])
COC(=O)c1sc(=S)n(-c2ccc(Cl)c(Cl)c2)c1N,15.6%,84.5%
CCOc1cccc2c1OC(c1cccc(Cl)c1)N1N=C(c3cccs3)CC21 (stereo not drawn),0%,
O=C(CSc1nccn1-c1cccc(Cl)c1)Nc1cccc2ccccc12,0%,122%
Cc1nc2c(ccc3ccccc32)c(O)c1CN1CCOCC1,30.4%,69.6%
FC(F)(F)c1cccc(NC(=S)N(CCCN2CCCCC2)Cc2cccs2)c1,13.3%,86.7%
Clc1ccccc1C1CC(c2cccs2)Nc2nnnn21 (stereo not drawn),100%,0%
CCCCN(CC)Cc1c(C)nc2ccc(Cl)cc2c1O,20.3%,79.7%
O=C(O)CCc1nc(-c2cccs2)no1,67.9%,32.1%
O=C(O)C1CSC(c2ccc(Cl)c(Cl)c2)N1 (stereo not drawn),0%,102%
O=C(O)C1CSC(c2ccc([N+](=O)[O-])cc2)N1 (stereo not drawn),0%,119%
O=C1/C(=C\c2ccc(-c3ccc(Cl)cc3)o2)SC(=S)N1c1cccc(Cl)c1,0%,107%
CCOC(=O)c1sc(=S)n(-c2cccc3ccccc23)c1N,0%,146%
COc1ccccc1NC(=S)N(CCCN1CCCCCC1)Cc1cccs1,0%,104%
COc1cc(/C=C2\SC(=S)N(c3ccc(O)cc3)C2=O)ccc1O,0%,230%
O=C(NC(c1ccco1)c1cc(Cl)c2cccnc2c1O)c1cccnc1 (stereo not drawn),63.3%,36.7%
O=C1OC(/C=C/c2ccc(Cl)cc2Cl)=NC/1=C\c1cccs1,0%,294%
NN1C(=O)/C(=C\c2ccc(Cl)cc2)NC1=S,0%,131%

SMILES,inhibition (Transthyretin [1]),percent fibril formation relative to control (Transthyretin [2])
O=C(O)C1CSC(c2ccc(Cl)cc2Cl)N1 (stereo not drawn),77.7%,22.3%
Cc1ccc2nc(Nc3nc(O)c4ccccc4n3)nc(C)c2c1,31.1%,68.9%
Nc1nc(F)cc(Oc2ccc(F)cc2)n1,16%,84%
CCc1ccccc1NC(=S)N(CCN(C)C)Cc1cccs1,0%,108%
O=C(O)c1ccc(Cl)c(N2C(=O)C3C4CCC(C4)C3C2=O)c1 (stereo in doubt; 34),0%,104%
COc1ccc(C2NC(C(=O)O)CS2)cc1OC (stereo not drawn),0%,129%
CC(C)C(=O)NC(c1ccccc1)c1ccc2cccnc2c1O (stereo not drawn),95.4%,4.6%
O=C1/C(=C/c2ccc(Cl)cc2Cl)SC(=S)N1c1ccc(O)cc1,0%,291%
Cc1nc2c(C(=O)NCCC(C)C)cnn2c(O)c1Cc1ccccc1F,91.7%,-86.7%
Cc1nc2c(ccc3ccccc32)c(O)c1CN1CCCC1,33.1%,66.9%
O=C(NC(c1cccc([N+](=O)[O-])c1)c1cc(Cl)c2cccnc2c1O)c1cccnc1 (stereo not drawn),27.2%,72.8%
CSC1=NSC2=NC(=O)/C(=C\c3ccc(Cl)cc3)C(=N)N12,32.9%,67.1%
CSC1=NSC2=NC(=O)/C(=C\c3ccc(O)cc3)C(=N)N12,27.3%,72.7%
Cc1ccccc1Nc1c(-c2ccc(Cl)s2)nc2ccc(Cl)cn12,0%,306%
Cc1cc(C(=O)Nc2cc(Cl)ccc2O)no1,3.18% and 0%,
O=C(c1cnc(Nc2ccc(F)cc2)c2ccccc12)n1ccnc1,0%,
